Yeast fitness data for 38 variants are collected here from the RNAGym collection of RNA variant scans (doi:10.1126/science.aae0568).

Variants at the floor of the assay were thinned out.

To fix the notation:
B1: tRNA (parent)
chain: GUUCCGUUGGCGUAAUGGUAACGCGUCUCCCUCCUAAGGAGAAGACUGCGGGUUCGAGUCCCGUACGGAACG

The variants in the data set derive from B1. In words: yeast fitness relative to wild type (ratio to wild type); higher = fitter; tRNA-Arg(CCU), competitive growth, 37 C, YPD. In a few lines: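 Genotype frequency changes were the basis for Darwinian fitness relative to wild type. The frequencies came from 100-nucleotide paired-end sequencing of gene amplicons from the start population and each end population of pooled yeast strains with tRNA-Arg(CCU) gene variants at the native locus. Competition ran in YPD at 37°C for 24 hours in six replicates, genotypes needed ≥ 100 starting reads, and estimates < 0.5 were set to 0.5.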
For GUUCCGUAGGCGUAAUGGUAACGCGUCUCCCUCCUAAGGGGUAGUCUGCGGGUUCGAGGCCCGUACGGAACG, the yeast fitness is at most 0.5.
For GUUCCGUAGGCGUAAUGGUAACGCGUCUCCCUCCUAAGGAGAGGCCUGGGGGUUCGAGUCCCGUACGGAACG the value was 0.58; for GUUCCGUAGGCGUAAUGGUAACGCGUCUCCCUCCUAGGGACAUGACUGCGGGUUCGAGUCCCGUACGGAACG, at most 0.5; for GUUCCGUAGGCGUAAUGGUUACGCGUCUCCUUCCUAAGGAGAAGGCUGCGGGUUCGAGUCCCGUACGGAACG, at most 0.5.
Next, GUUCCGUAGGCGUAAUGGUAACGCGUCUCCCUCCUUAGGAGAAGACUCCGGGUUCGAGUCCCGUACGGAACG: 0.668; GUUCCGUAGGCGUACUGGUCACGCGUCCCCCUCCUAAGGAGAAGACUGCGGGUUCGAGUCCCGUACGGAACG: at most 0.5.
For GUUCCGUAGGCGUAAUGGUAACGCGUCUCCCUCCUAAGGAGCAGACUGCGGCUUCGAGUCCCGUACGGAACG the value was at most 0.5; for GUUCCGUAGGCGUAAUGGUCACGCGUCUCCAUCCUAAGGAGAAGACUGCGGGUUCGCGUCCCGUAAGGUACG, at most 0.5.
Take GUUCCGUAGGCGUAAUGGUAACGCGUCUCCCUCCUAAGGAGUAGACUGCGGGUUCGAGUCCGGUACGGAACG: the yeast fitness was at most 0.5.
As for GUUCCGUAGGCGUAAUGGUAACGCGUCUCCCUCCUAAGGCGAAGAUUGCGGGUUCGAGUCCCGUACGGAACG, the yeast fitness was at most 0.5.
With GUUCCGUAGGUGUAAUGGUCACGCGUCUCCCUCCUAAGGAGAAGACUGCGGGUUCGAGUCCCGUACGGAUCG, the yeast fitness was at most 0.5.
In the case of GUUCCGGUGGCGUAAUGGUAACGCGUCCCCCUCCUAAGGAGAAGACUGCGGGUUCGAGCCCCGCACGGACCG, the yeast fitness was at most 0.5.
For GUUCCGUAGGCGUAAUGGUAACGCGUCUCCCUCCUAAGGAGAAGACUGCGGGUUCGAGUCCCGUACGGAACG the value was 0.741; for GUUCCGUAGGCGUAAUGGUAACGCGUCUCCCUCCUAAGGAGACCACUGCGGGUUCGAGUCCCGUACGGAACG, at most 0.5.
Next, GUUCCGUAGGCGUAAUGGUCACGCGUCUCCUUCCUAAGGAGAAGACUGCGGGUUCGAGUCCCGUACGGAACG: at most 0.5; GUUCCGUAGGCGUAAUGGUAACGCGUCUCCCUCCUAAGGAGAAGGCUGCGGGUUCGAGUCGUGUACGGAACG: at most 0.5; GUUCCGUAGGCGUAAUGGUAACGCGUCUCCCUCCUCAGGAGAAGACUGCGGGCUCGAGUCCCGUACGGAACG: at most 0.5.
For the variant GUUCCGGUGGCGUAAUGGUAACGCGUCUCCCACCUAAGGAGAAGAUUGCGGGUUCGAGUACCGUACGGAACG, the yeast fitness was at most 0.5.
For GUUCCGUAGGCGUAAUGGUAACGCGUCUCCCUCCUAAGGAGUAGACUGCGGGUUCGAGUCCCGUACGGAACG the value was 0.833.
Take GUUCCGUAGGCGUAAUGGUAACGCGUCUCCCUCCUAAGGCGAAGACUGCGGGUUCGAGUCCCGUACGGAACG: the yeast fitness is 0.774.
With GUUCCGUAGGCGUAAUGGUAACGCGUCUCCCUCCUAAGGAGAAGACUGCGGGUUCGUGUCCCGUACGGAACG, the yeast fitness turned out to be 0.502.
For GUUCCGUAGGCGUAAUGGUUACGCGUCUCCCUCUUAAGGAGAAGCCUGCGGGUUCGAGUCCCGUACGGAACG, the yeast fitness is 0.567.
For GUUCCGUAGGAGUAAUGGUAACGCGUUUCCCUCCUAAGGAGAAGACUGCGGGUUCGAGUCCCGUACGGAACG the value was 0.546; for GUUCCGUAGGCGUAAUGGUAUCGCGUCUCUCUCCUAAGGAGAAGACUACGGGUUCGAGUCCCGUACCGUACG, at most 0.5.
With GUUCCGUAGGCGUUAUGGUAACGCGUCUCCCUCCUAAGGAGGAGACUGCGGGUUCGAGUCCCGUACGGAACG, the yeast fitness is at most 0.5.
For GUUCCGUAGGCGUAAUGGUACCGCGUCUACCUCCUAAGAAGAAGACUGCGGGUGCGACUCCCGUACGGAACG the value was at most 0.5.
With GUUCCGUAGGCGUACUGCUAACGCGUCUCCCUCCUAAGGAGAAGACUGUGGGUUCGAGUCCCGUACGGAACG, the yeast fitness is 0.603.
Next, GUUCCGUAGGCGUGAUGGUAACGGGUCUCCCUCCUAAGGAGAAGCCUGCGGGUUCGAGUCCCGUACGGAACG: 0.632.
For GUUCCGUAGGUGUAAUGGUCACGCGUCUCCCUCCUAAGGAGAAGACUGCGGGUUCGAGUCCCGUACGGAACG the value was at most 0.5; for GUUCCGGUGGCGUAAUGGUAACGCGUCUCCCUCCUAAGGAGAAGACUGCGGGUUCGAGUCCCGAACGGAACG, 0.971.
With GUUCCGUAGGCGUAAUGGUACCGCGUCUCCCUCCUAAGGAGUAGACUGCAGGUUCGAGUCCCGUACGGAACG, the yeast fitness was at most 0.5.
On to GUUCCGUAGGCGUAAUGGUAACGCGUCUCCCUCCUAAGGAGAAGACUGCGGGUUCGAGUCCCGUACGGAUCG, for which the yeast fitness is 0.813.
GUUCCGGUGGCGUAAUGGUAACGCGUCACCCUCCUAAGGAGAAGACUGCGGGUUCGAGUCCCGUACGGAACG: the yeast fitness is 0.704.
For the variant GUUCCGUAGGCGUAAUGGUAACGCGUCUCCCUCCUAAGGCGAAGAUUGCGGAUUCGAGUCCCGUACGGAACG, the yeast fitness was at most 0.5.
Next, GUUCCGGUGGCGUAAUGGUAACGCGUCUCCCUCCUAAGGAGAAGACUGCGGGUCCGAGUCCCGUACGGAACG: 0.905.
For GUUCCGUAGGCGUAUUGGUAACGCGUCUUCCUCCUAAGGAGAAGACUGCGGGUUCGAGUCCCGUACGGAACG the value was at most 0.5.
Take GUUCCGUAGGCGUCAUGGUAACGUGACGCCCUCCUAAGGAGAAGACUGCGGGUGCGAGUCCCGUACGGAACG: the yeast fitness was at most 0.5.
With GUUCCGGUGGCGUAAUGGUAACGCGUCUCCCUCCUAAGGAGAAGACUGCGGGUUCGAGACCCGUACGGAACG, the yeast fitness came out at 0.754.
